Reference: PMC7614232 (Organic & biomolecular chemistry, 2022)
Read-outs that look alike come from different tables or passages of the source.

Experiments:
[1] = target: T1, LManII (lysosomal α-mannosidase) (Drosophila melanogaster, UniProt Q9VKV1); experiment: α-mannosidase inhibition assay with pNP-Man, LManII; type: biochemical; settings: for Ki: Dixon plots, pNP-Man 0.5-4 mM
T1 sequence (Q9VKV1 25-1080): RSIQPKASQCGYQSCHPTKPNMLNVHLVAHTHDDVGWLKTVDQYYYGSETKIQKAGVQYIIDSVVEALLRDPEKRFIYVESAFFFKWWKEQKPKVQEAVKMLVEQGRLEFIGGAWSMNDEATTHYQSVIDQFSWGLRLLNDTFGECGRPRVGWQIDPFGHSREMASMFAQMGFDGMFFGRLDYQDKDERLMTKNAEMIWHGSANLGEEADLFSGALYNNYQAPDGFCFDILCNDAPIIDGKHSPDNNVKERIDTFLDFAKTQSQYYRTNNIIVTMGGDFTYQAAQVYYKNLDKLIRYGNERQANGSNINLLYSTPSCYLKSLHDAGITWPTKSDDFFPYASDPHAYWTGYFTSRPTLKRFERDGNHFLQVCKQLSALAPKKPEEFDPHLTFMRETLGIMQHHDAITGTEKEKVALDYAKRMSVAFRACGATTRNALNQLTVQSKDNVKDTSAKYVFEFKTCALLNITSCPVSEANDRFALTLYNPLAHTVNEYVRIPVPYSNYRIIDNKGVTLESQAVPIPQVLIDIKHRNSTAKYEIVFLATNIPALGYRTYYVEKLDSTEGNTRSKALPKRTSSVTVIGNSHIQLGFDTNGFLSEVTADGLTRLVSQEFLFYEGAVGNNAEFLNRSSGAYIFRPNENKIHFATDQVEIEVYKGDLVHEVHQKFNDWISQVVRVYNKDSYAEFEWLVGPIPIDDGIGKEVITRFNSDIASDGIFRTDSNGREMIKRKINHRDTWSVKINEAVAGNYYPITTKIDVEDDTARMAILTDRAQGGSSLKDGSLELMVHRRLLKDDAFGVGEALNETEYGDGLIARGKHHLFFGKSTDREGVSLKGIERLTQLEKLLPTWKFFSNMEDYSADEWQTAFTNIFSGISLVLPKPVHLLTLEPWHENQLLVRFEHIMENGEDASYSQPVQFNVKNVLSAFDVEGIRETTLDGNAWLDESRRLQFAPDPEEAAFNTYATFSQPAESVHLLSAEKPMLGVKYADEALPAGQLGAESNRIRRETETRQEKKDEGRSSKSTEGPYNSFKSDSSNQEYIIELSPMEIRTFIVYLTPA
Method in brief: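 Recombinant Drosophila lysosomal α-mannosidase, isolated and purified, assayed in 50 mM acetate buffer at pH 5.2. Compound (50 mM DMSO solution diluted in water) preincubated with enzyme 5 min at rt before pNP-Man was added. Incubated 1-2 h at 37 °C, stopped with 0.5 M sodium carbonate, p-nitrophenol read at 405 nm. […] Three independent experiments in duplicate.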

[2] = target: T2, GMIIb (Golgi α-mannosidase) (Drosophila melanogaster, UniProt Q9VF33); experiment: α-mannosidase inhibition assay with pNP-Man, GMIIb; type: biochemical; settings: for SI^a = IC50(LManII)/IC50(GMIIb): selectivity index
T2 sequence (Q9VF33 31-1249): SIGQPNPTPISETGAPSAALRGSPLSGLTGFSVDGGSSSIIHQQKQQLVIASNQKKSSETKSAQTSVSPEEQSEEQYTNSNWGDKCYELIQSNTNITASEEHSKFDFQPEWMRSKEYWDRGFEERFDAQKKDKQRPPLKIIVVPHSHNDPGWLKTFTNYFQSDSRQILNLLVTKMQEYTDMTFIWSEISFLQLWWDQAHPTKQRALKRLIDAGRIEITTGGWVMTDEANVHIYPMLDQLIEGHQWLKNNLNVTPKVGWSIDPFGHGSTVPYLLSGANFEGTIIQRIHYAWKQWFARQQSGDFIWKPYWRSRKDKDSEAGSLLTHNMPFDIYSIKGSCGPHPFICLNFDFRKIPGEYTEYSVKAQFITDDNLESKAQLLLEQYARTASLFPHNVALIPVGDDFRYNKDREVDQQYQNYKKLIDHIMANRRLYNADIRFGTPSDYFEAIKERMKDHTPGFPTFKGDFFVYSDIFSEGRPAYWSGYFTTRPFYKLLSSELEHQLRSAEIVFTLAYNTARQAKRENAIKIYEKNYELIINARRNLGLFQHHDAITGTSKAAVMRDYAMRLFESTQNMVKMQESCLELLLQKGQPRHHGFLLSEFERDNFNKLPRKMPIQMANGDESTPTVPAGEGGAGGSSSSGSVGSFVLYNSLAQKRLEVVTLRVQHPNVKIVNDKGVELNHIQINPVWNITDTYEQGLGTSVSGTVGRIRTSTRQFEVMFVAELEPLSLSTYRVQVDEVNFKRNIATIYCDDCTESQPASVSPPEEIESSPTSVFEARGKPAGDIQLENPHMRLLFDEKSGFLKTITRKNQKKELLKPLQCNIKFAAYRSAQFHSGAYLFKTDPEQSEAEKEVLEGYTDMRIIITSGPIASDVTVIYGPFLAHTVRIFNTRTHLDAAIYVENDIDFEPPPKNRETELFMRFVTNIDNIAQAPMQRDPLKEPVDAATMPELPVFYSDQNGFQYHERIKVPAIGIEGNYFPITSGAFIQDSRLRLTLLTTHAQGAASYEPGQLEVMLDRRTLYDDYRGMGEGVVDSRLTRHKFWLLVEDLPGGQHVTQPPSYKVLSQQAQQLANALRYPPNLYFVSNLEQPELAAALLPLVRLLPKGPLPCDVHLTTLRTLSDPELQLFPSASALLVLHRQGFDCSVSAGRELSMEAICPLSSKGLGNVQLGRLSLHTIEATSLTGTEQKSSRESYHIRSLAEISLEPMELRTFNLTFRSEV

[3] = read-out: IC50 LManII, 2 mM pNP-Man, pH 5.2
[4] = read-out: IC50 GMIIb, 2 mM pNP-Man, pH 6.0
[5] = read-out: Ki GMIIb, Dixon plots, pNP-Man 0.5-4 mM, pH 6.0

SI^a = IC50(LManII)/IC50(GMIIb) [2]	IC50 [1, 3] [µM]	IC50 [2, 4] [µM]	Compound	IC50 [1] [µM]	IC50 [2] [µM]	further results
142	340 ± 35	2.4 ± 0.1	Cl.N=C(N)NCc1ccc(CN2C[C@@H](O)[C@@H](O)[C@H]2CO)cc1 [Compound 9, 1,4-Dideoxy-N-4-guanidinomethylbenzyl-1,4-imino-d-lyxitol hydrochloride]			Ki ([1]; read-out: Ki LManII, pH 5.2): 165 µM; Ki [2, 5]: 0.83 µM
105	460 ± 53	4.4 ± 0.2	OCC1C(O)C(O)CN1Cc1ccc(I)cc1 (stereo not drawn) [Compound 16, 1,4-Dideoxy-1,4-imino-N-4-iodobenzyl-d-lyxitol]			
111	845 ± 170	7.6 ± 1.1	OC[C@@H]1[C@H](O)[C@H](O)CN1Cc1ccc2ccccc2c1 [Compound 17, 1,4-Dideoxy-1,4-imino-N-(naphthalen-2-ylmethyl)-d-lyxitol]			IC50 ([2]; read-out: IC50 GMIIb, 2 mM pNP-Man, pH 6.0, listed as N-2-naphtylmethyl): 2.4 µM
27	12 ± 1.3	0.45 ± 0.08	OCC1C(O)C(O)CN1CCc1cccc2ccccc12 (stereo not drawn) [Compound 18, 1,4-Dideoxy-1,4-imino-N-(2-(naphthalen-1-yl)ethyl)-d-lyxitol]			Ki ([1]; read-out: Ki LManII, pH 5.2): 3.9 µM; Ki [2, 5]: 0.16 µM; Ki ([2]; read-out: Ki(GMIIb)): 0.15 µM

Continued, compound first:

Compound	SI^a = IC50(LManII)/IC50(GMIIb) [2]	IC50 [1, 3] [µM]	IC50 [2, 4] [µM]	IC50 [1] [µM]	IC50 [2] [µM]	further results
OC[C@@H]1[C@H](O)[C@H](O)CN1Cc1ccccc1 [Compound 4, N-Benzyl-1,4-dideoxy-1,4-imino-d-lyxitol]	61			675 ± 67	11 ± 1.3	
OC[C@@H]1[C@H](O)[C@H](O)CN1CC1CCCCC1 [Compound 19, N-Cyclohexylmethyl-1,4-dideoxy-1,4-imino-d-lyxitol]	54			190 ± 53	3.5 ± 0.3	
OC[C@@H]1[C@H](O)[C@H](O)CN1CC1CCOCC1 [Compound 20]	63	980 ± 102	15.5 ± 0.5			
CCCCCCCCCCCCN1C[C@@H](O)[C@@H](O)[C@H]1CO [Compound 21, 1,4-Dideoxy-N-dodecyl-1,4-imino-d-lyxitol]	30			11.8 ± 1.2	0.4 ± 0.05	
Cl.N=C(N)NCCCCCCCCCCN1C[C@@H](O)[C@@H](O)[C@H]1CO [Compound 25, 1,4-Dideoxy-N-(10-guanidinodecyl)-1,4-imino-d-lyxitol hydrochloride]	18			8.3 ± 2.1	0.45 ± 0.1	
Cl.N=C(N)CCCCCCCCCN1C[C@@H](O)[C@@H](O)[C@H]1CO [Compound 26, N-(9-amidinononyl)-1,4-dideoxy-1,4-imino-d-lyxitol hydrochloride]	35			6.7 ± 1.2	0.19 ± 0.02	Ki ([1]; Ki LManII, pH 5.2): 3.2 µM; Ki [2]: 0.04 µM
